Experiments:
[1] = test system: Trypanosoma brucei; test: Antitrypanosomal activity against Trypanosoma brucei incubated for 72 hrs by alamar blue dye based fluorimetry analysis; type: functional, organism-based
Summary of the method: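 Bloodstream-form T. brucei S16 (Lister 427, MiTat 1.2), 1×10^3 per well in HMI-9 with 20% hiFBS, exposed to increasing compound concentrations for 72 h at 37 °C, 5% CO2. Resazurin then added for 4 h, cells lysed with SDS, fluorescence read at ex 550/em 590 nm. IC50 from four-parameter logistic fit; three independent runs, each in triplicate.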

[2] = Selectivity index, ratio of IC50 for human MRC5 cells to IC50 for human HT-29 cells; type: toxicity; conditions: MRC5 cells versus HT-29 cells, read-out: Selectivity Index
Summary of the method: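 Selectivity index: MRC-5 IC50 divided by HT-29 IC50.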

[3] = Drug uptake in Trypanosoma brucei at 10 uM incubated for 2 hrs by fluorescence based multiplate reader method; type: ADME
[4] = test system: HT-29; test: Cytotoxicity against human HT-29 cells assessed as reduction in cell viability incubated for 48 hrs by MTT assay; type: functional, cell-based; conditions: HT-29, 48 h
Summary of the method: (§1)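 MTT assay: 5×10^3 cells per well in DMEM with 10% hiFBS (4.5 g/L glucose for HT-29, 1 g/L for MRC-5), exposed to increasing compound concentrations for 48 h at 37 °C. MTT added for 4 h, formazan dissolved in DMSO, absorbance read at 575 nm. IC50 from four-parameter logistic fit.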

[5] = Selectivity index, ratio of IC50 for cytotoxicity against human MRC5 cells to IC50 for antileishmanial activity against Leishmania major (MHOM/IL/80/Friedlin) promastigotes; type: toxicity, cell-based; conditions: read-out: Selectivity Index
Summary of the method: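 Selectivity index: MRC-5 IC50 divided by L. major promastigote IC50.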

[6] = test system: Leishmania major; test: Antileishmanial activity against Leishmania major (MHOM/IL/80/Friedlin) promastigotes assessed as reduction in parasite growth incubated for 72 hrs by MTT assay; type: functional, organism-based
Summary of the method: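 L. major Friedlin promastigotes, 1×10^6/mL in modified RPMI-1640 with 10% hiFBS, exposed to increasing compound concentrations for 72 h at 28 °C; proliferation read by MTT; IC50 from four-parameter logistic fit versus untreated controls.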

[7] = test system: Quadruplex DNA; test: Binding affinity to human G-quadruplex telomeric DNA F21T (5'-duplex GGG TTAGGG TTAGGG TTAGGG-3') assessed as change in melting temperature at 5 uM incubated for 5 min by FRET assay; type: nucleic-acid assay
Summary of the method: (§2)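 Fluorescently labelled oligonucleotide annealed (95 °C, 5 min) in 10 mM lithium cacodylate/90 mM LiCl, pH 7.2; 0.2 μM final, with or without ligand. Held 5 min at 25 °C, then heated 0.5 °C/min to 95 °C. Tm taken at normalized signal 0.5; ΔTm = Tm with ligand minus Tm without. Tested in duplicate.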

[8] = test system: Quadruplex DNA; test: Binding affinity to human G-quadruplex telomeric DNA F21T (5'-duplex GGG TTAGGG TTAGGG TTAGGG-3') assessed as change in melting temperature at 1 uM incubated for 5 min by FRET assay; type: nucleic-acid assay; summary of the method: as §2
[9] = Selectivity index, ratio of IC50 for cytotoxicity against human MRC5 cells to IC50 for antitrypanosomal activity against Trypanosoma brucei; type: toxicity, cell-based; conditions: MRC5 cells versus Trypanosoma brucei, read-out: Selectivity Index
Summary of the method: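 Selectivity index: MRC-5 IC50 divided by T. brucei IC50.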

[10] = Cytotoxicity against human MRC5 cells assessed as reduction in cell viability incubated for 48 hrs by MTT assay; type: toxicity, cell-based; summary of the method: as §1

IC50 [1]: 0.85 µM
Drug uptake [3]: 6.8%
ΔTm [7]: 5 °C
ΔTm [8]: 1 °C
Structure (SMILES): O=C1c2ccc3c4c(c(NCc5cn(CCS[C@@H]6O[C@H](CO)[C@H](O)[C@H](O)[C@H]6O)nn5)cc(c24)C(=O)N1CCN1CCOCC1)C(=O)N(CCN1CCOCC1)C3=O
selectivity ratio [2]: 0.9
IC50 [4]: 26.5 µM
selectivity ratio [5]: 0.8
IC50 [6]: 30 µM
selectivity ratio [9]: 27.6
IC50 at 48 h [10]: 23.5 µM
